Assay results reported in ChEMBL document CHEMBL1133118 (J Med Chem, 2000).

Experiments:
[1] = biological target: Adenosine receptors; A2b & A3 (Homo sapiens) (UniProt P29275+P0DMS8); assay: Ratio of binding affinity of human A2B receptor to that of human A3 receptor; type: protein assay
Outline: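 Ki ratio, n=3-6, 6–8 concentrations. A2B in HEK-293 membranes (20 μg): 40 nM [3H]DPCPX, 50 mM Tris HCl, 10 mM MgCl2, 1 mM EDTA, 0.1 mM benzamidine pH 7.4, 2 IU/mL adenosine deaminase, 60 min at 25 °C, nonspecific with 100 μM NECA. A3 in CHO membranes (50 μg): 1 nM [3H]MRE3008-F20, 120 min at 4 °C.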

Adenosine receptor A1 [2] = biological target: T1, Adenosine receptor A1 (Homo sapiens, UniProt P30542); assay: Displacement of [3H]DPCPX from human adenosine A1 receptor expressed in CHO cells; range 1.72-2.36; type: cell-based
T1 sequence (P30542 whole entry): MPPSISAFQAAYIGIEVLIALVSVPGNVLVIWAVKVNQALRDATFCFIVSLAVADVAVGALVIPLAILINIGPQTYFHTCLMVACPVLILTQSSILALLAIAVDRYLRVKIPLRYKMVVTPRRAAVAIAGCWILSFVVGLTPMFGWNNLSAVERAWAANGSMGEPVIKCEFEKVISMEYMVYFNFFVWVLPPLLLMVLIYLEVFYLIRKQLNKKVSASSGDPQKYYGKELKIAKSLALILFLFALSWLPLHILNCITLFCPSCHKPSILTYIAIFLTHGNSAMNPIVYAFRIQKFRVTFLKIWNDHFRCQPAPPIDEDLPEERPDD

[3] = biological target: Adenosine receptors; A1 & A3 (Homo sapiens) (UniProt P30542+P0DMS8); assay: Ratio of binding affinity of human A1 receptor to that of human A3 receptor; type: protein assay
Outline: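 Ki ratio from displacement in CHO membranes, 6–8 concentrations, n=3-6, filtration counting. A1: 1 nM [3H]DPCPX, 50 μg protein, 120 min at 25 °C, nonspecific with 10 μM CHA. A3: 1 nM [3H]MRE3008-F20, 50 μg protein, Tris/10 mM MgCl2 pH 7.4, 120 min at 4 °C, nonspecific with 1 μM MRE3008-F20.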

Adenosine receptor A2b [4] = biological target: T2, Adenosine receptor A2b (Homo sapiens, UniProt P29275); assay: Displacement of [3H]-DPCPX from Adenosine A2b receptor expressed in […]; range 7.4-11.3; type: cell-based
T2 sequence (P29275 whole entry): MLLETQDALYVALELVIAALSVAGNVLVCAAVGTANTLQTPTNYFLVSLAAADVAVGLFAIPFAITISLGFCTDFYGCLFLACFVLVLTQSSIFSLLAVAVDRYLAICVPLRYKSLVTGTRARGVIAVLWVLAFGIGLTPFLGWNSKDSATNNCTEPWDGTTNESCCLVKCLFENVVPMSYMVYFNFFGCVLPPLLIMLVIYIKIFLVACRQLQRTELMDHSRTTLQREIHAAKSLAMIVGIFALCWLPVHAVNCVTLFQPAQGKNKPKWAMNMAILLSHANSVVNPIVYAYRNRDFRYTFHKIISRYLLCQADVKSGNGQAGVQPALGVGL

Adenosine receptor A3 [5] = biological target: T3, Adenosine receptor A3 (Homo sapiens, UniProt P0DMS8); assay: Displacement of [3H]MRE3008-F20 from human adenosine A3 receptor expressed in CHO cells; range 664-738; type: cell-based
T3 sequence (P0DMS8 whole entry): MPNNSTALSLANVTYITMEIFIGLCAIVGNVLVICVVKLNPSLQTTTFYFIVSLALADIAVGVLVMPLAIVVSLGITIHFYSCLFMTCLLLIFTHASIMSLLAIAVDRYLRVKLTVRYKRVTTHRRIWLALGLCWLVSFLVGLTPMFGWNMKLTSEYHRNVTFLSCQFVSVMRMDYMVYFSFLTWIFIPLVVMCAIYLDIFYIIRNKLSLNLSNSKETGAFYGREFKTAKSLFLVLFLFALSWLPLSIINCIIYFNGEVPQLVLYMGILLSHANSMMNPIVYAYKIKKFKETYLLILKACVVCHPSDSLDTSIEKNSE

[6] = biological target: T4, Adenosine receptor A3 (Homo sapiens) (UniProt P0DMS8); assay: Percent reversal of 100 nM IB-MECA-inhibited cAMP accumulation in CHO cells expressing human adenosine A3 receptor at 1 uM; type: functional, cell-based
T4 sequence (whole entry): T3 sequence (P0DMS8 whole entry)
Outline: (§1)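 CHO cells stably expressing human A3 receptor; membranes in 50 mM Tris HCl, 10 mM MgCl2, 1 mM EDTA pH 7.4 with 5 μM GTP, 0.5 mM […] and 2.0 IU/mL adenosine deaminase. Preincubated 10 min at 37 °C, then IB-MECA (100 nM) and/or antagonist with 1 mM ATP and 10 μM forskolin for 10 min. Boiled 2 min. cAMP read by [3H]cAMP competition with adrenal binding protein.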

Adenosine receptor A3 [7] = biological target: T3, Adenosine receptor A3; assay: Displacement of [3H]MRE3008-F20 from human adenosine A3 receptor expressed in CHO cells; range 691-952; type: cell-based
Adenosine receptor A1 [8] = biological target: T1, Adenosine receptor A1; assay: Displacement of [3H]DPCPX from human adenosine A1 receptor expressed in CHO cells; range 4.72-6.23; type: cell-based
[9] = biological target: T4, Adenosine receptor A3 (Homo sapiens); assay: Percentage of blockade by 1 uM of the inhibition by 100 nM IB-MECA-inhibited cAMP accumulation in CHO cells expressing human adenosine A3 receptor.; type: functional, cell-based; outline: as §1
Adenosine receptor A2a [10] = biological target: T5, Adenosine receptor A2a (Homo sapiens, UniProt P29274); assay: Displacement of [3H]-SCH- 58261 from human adenosine A2A receptor expressed in CHO cells; range 0.65-1.06; type: cell-based
T5 sequence (P29274 whole entry): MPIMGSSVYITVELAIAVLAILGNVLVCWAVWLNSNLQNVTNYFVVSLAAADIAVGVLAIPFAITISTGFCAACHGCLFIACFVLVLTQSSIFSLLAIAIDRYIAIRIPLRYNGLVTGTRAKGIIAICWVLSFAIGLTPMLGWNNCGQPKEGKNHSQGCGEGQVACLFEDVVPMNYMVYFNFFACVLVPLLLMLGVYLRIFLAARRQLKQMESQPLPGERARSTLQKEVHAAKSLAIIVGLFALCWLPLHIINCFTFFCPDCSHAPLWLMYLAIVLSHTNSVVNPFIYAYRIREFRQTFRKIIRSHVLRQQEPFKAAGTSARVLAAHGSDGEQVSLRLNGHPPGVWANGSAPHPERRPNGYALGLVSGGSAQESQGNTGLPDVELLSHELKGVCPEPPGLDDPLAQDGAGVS
Outline: (§2)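 Membranes from CHO cells stably expressing human A2A receptor, grown in DMEM/F12 without nucleosides, resuspended in 50 mM Tris HCl, 10 mM MgCl2, pH 7.4; 50 μg protein/assay. Competition with [3H]SCH 58261 at 6–8 or more compound concentrations, 60 min at 25 °C; nonspecific binding with 50 μM NECA. Filtration on GF/B filters, scintillation counting; n=3-6.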

Adenosine receptor A2b [11] = biological target: T2, Adenosine receptor A2b; assay: Displacement of [3H]-DPCPX from Adenosine A2b receptor expressed in CHO cells; range 8-18; type: cell-based; conditions: in the assay text read “HEK-293 cells” for “CHO cells”
Outline: (§3)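 Human recombinant A2B receptor was expressed in HEK-293 cell membranes (20 μg protein). Incubated with 40 nM [3H]DPCPX in 50 mM Tris HCl, 10 mM MgCl2, 1 mM EDTA, 0.1 mM benzamidine, pH 7.4, with 2 IU/mL adenosine deaminase, at least 6–8 test concentrations, 60 min, 25 °C. Nonspecific binding was taken with 100 μM NECA; n=3-6.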

[12] = biological target: T4, Adenosine receptor A3 (Homo sapiens); conditions: CHO, 1 uM
Adenosine receptor A3 [13] = biological target: T3, Adenosine receptor A3; assay: Inhibition of cAMP accumulation in CHO cells expressing human adenosine A3 receptor; range 10.8-21.5; type: functional, cell-based
Adenosine receptor A3 [14] = biological target: T3, Adenosine receptor A3; assay: Displacement of [3H]MRE3008-F20 from human adenosine A3 receptor expressed in CHO cells; range 1.42-1.79; type: cell-based
Adenosine receptor A2a [15] = biological target: T5, Adenosine receptor A2a; assay: Displacement of [3H]-SCH- 58261 from human adenosine A2A receptor expressed in CHO cells; range 160-210; type: cell-based
Outline: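 CHO membranes expressing human A2A receptor (50 μg protein) in 50 mM Tris HCl, 10 mM MgCl2, pH 7.4, competed against [3H]SCH 58261. At least 6–8 test concentrations were used, with 60 min incubation at 25 °C. Nonspecific binding defined by 50 μM NECA; n=3-6.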

Adenosine receptor A2b [16] = biological target: T2, Adenosine receptor A2b; assay: Displacement of [3H]DPCPX from Adenosine A2b receptor expressed in […]; range 107-210; type: cell-based
Adenosine receptor A3 [17] = biological target: T3, Adenosine receptor A3; assay: Displacement of [3H]MRE3008-F20 from human adenosine A3 receptor expressed in CHO cells; range 0.51-0.70; type: cell-based
Adenosine receptor A2b [18] = biological target: T2, Adenosine receptor A2b; assay: Displacement of [3H]DPCPX from Adenosine A2b receptor expressed in […]; range 188-320; type: cell-based; outline: as §3
Adenosine receptor A3 [19] = biological target: T3, Adenosine receptor A3; assay: Inhibition of cAMP accumulation in CHO cells expressing human adenosine A3 receptor; range 2.5-9.3; type: functional, cell-based
Adenosine receptor A2b [20] = biological target: T2, Adenosine receptor A2b; assay: Displacement of [3H]DPCPX from Adenosine A2b receptor expressed in […]; range 70-94; type: cell-based
Adenosine receptor A3 [21] = biological target: T3, Adenosine receptor A3; assay: Inhibition of cAMP accumulation in CHO cells expressing human adenosine A3 receptor; type: functional, cell-based
Adenosine receptor A3 [22] = biological target: T3, Adenosine receptor A3; assay: Displacement of [3H]MRE3008-F20 from human adenosine A3 receptor expressed in CHO cells; […]; type: cell-based
Adenosine receptor A3 [23] = biological target: T3, Adenosine receptor A3; assay: Inhibition of cAMP accumulation in CHO cells expressing human adenosine A3 receptor; range 1.1-3.8; type: functional, cell-based
Adenosine receptor A2b [24] = biological target: T2, Adenosine receptor A2b; assay: Displacement of [3H]DPCPX from Adenosine A2b receptor expressed in […]; range 19-27; type: cell-based
Adenosine receptor A2a [25] = biological target: T5, Adenosine receptor A2a; assay: biochemical
[26] = biological target: T4, Adenosine receptor A3 (Homo sapiens); assay: Percent reversal of 100 nM IB-MECA-inhibited cAMP accumulation in CHO cells expressing human adenosine A3 receptor at 1 uM; range 92-102; type: functional, cell-based; outline: as §1
Adenosine receptor A1 [27] = biological target: T1, Adenosine receptor A1; assay: Displacement of [3H]DPCPX from human adenosine A1 receptor expressed in CHO cells; range 6.5-8.7; type: cell-based
Adenosine receptor A2a [28] = biological target: T5, Adenosine receptor A2a; assay: Displacement of [3H]-SCH- 58261 from human adenosine A2A receptor expressed in CHO cells; range 85-164; type: cell-based; outline: as §2
Adenosine receptor A3 [29] = biological target: T3, Adenosine receptor A3; assay: Displacement of [3H]MRE3008-F20 from human adenosine A3 receptor expressed in CHO cells; range 33-48; type: cell-based
Adenosine receptor A2b [30] = biological target: T2, Adenosine receptor A2b; assay: Displacement of [3H]DPCPX from Adenosine A2b receptor expressed in […]; range 55-68; type: cell-based; outline: as §3
[31] = biological target: T4, Adenosine receptor A3 (Homo sapiens); conditions: CHO, 1 uM; remark: listed apart in the source
Adenosine receptor A1 [32] = biological target: T1, Adenosine receptor A1; assay: Displacement of [3H]DPCPX from human adenosine A1 receptor expressed in CHO cells; range 83-120; type: cell-based

CC(C)CCn1cc2c(nc(N)n3nc(-c4ccco4)nc23)n1
Ratio [1]: 0.013
Ki (Adenosine receptor A1 [2]): 0.002 µM
Ratio [3]: 0.002
Ki (Adenosine receptor A2b [4]): 0.0091 µM
Ki (Adenosine receptor A3 [5]): 0.7 µM
inhibition [6]: 14%

CC(C)=CCn1cc2c(nc(N)n3nc(-c4ccco4)nc23)n1
Ratio [1]: 0.014
Ki (Adenosine receptor A3 [7]): 0.811 µM
Ki (Adenosine receptor A1 [8]): 0.00542 µM
Ratio [3]: 0.006
inhibition [9]: 12%
Ki (Adenosine receptor A2a [10]): 0.0008 µM
Ki (Adenosine receptor A2b [11]): 0.012 µM

CCn1cc2c(nc(NC(=O)Nc3cccc(Cl)c3)n3nc(-c4ccco4)nc23)n1
inhibition [12]: 68%
Ratio [1]: 93.7
IC50 (Adenosine receptor A3 [13]): 0.0148 µM
Ki (Adenosine receptor A3 [14]): 0.0016 µM
Ratio [3]: 155
Ki (Adenosine receptor A2a [15]): 0.18 µM
Ki (Adenosine receptor A2b [16]): 0.15 µM

CCn1cc2c(nc(NC(=O)Nc3ccc(OC)cc3)n3nc(-c4ccco4)nc23)n1
Ratio [1]: 408
Ki (Adenosine receptor A3 [17]): 0.0006 µM
Ratio [3]: 1710
Ki (Adenosine receptor A2b [18]): 0.245 µM
IC50 (Adenosine receptor A3 [19]): 0.0048 µM

COc1ccc(NC(=O)Nc2nc3nn(CCc4ccccc4)cc3c3nc(-c4ccco4)nn23)cc1
Ki (Adenosine receptor A2b [20]): 0.081 µM
Ratio [1]: 82.6
IC50 (Adenosine receptor A3 [21]): 0.0139 µM
Ratio [3]: 205
Ki (Adenosine receptor A3 [22]): 0.00098 µM

COc1ccc(NC(=O)Nc2nc3ccc(Cl)cc3c3nc(-c4ccco4)nn23)cc1
Ratio [1]: 158
IC50 (Adenosine receptor A3 [23]): 0.002 µM
Ratio [3]: 43
Ki (Adenosine receptor A2b [24]): 0.022 µM
Ki (Adenosine receptor A2a [25]): 0.0094 µM
inhibition [26]: 97%
Ki (Adenosine receptor A1 [27]): 0.0076 µM

CC(C)CCn1cc2c(nc(NC(=O)Nc3cccc(Cl)c3)n3nc(-c4ccco4)nc23)n1
Ratio [1]: 1.5
Ki (Adenosine receptor A2a [28]): 0.115 µM
Ratio [3]: 2.5
Ki (Adenosine receptor A3 [29]): 0.04 µM
Ki (Adenosine receptor A2b [30]): 0.061 µM
inhibition [31]: 45%
Ki (Adenosine receptor A1 [32]): 0.1 µM
